Measured values: ChEMBL document CHEMBL5316288, “Synthetic Strategies for Improving Solubility: Optimization of Novel Pyrazolo[1,5-a]pyrimidine CFTR Activator That Ameliorates Dry Eye Disease” (J Med Chem, 2023)
Values after ≈ are worked out from the molar mass of the structure shown. Active and inactive are the calls of the source. The calls are words filed in the database; no cut-off is given here.

Assays:
[1] = biological target: T1, Cystic fibrosis transmembrane conductance regulator (Homo sapiens, UniProt P13569); assay: Activation of human wild-type CFTR stably expressed in CHO-K1 cells co-expressing halide sensors YFP-H148Q/I152L assessed as CFTR-mediated iodide influx incubated for 10 mins by YFP fluorescence quenching assay; assay type: cell-based
Target sequence in this assay (P13569 whole entry): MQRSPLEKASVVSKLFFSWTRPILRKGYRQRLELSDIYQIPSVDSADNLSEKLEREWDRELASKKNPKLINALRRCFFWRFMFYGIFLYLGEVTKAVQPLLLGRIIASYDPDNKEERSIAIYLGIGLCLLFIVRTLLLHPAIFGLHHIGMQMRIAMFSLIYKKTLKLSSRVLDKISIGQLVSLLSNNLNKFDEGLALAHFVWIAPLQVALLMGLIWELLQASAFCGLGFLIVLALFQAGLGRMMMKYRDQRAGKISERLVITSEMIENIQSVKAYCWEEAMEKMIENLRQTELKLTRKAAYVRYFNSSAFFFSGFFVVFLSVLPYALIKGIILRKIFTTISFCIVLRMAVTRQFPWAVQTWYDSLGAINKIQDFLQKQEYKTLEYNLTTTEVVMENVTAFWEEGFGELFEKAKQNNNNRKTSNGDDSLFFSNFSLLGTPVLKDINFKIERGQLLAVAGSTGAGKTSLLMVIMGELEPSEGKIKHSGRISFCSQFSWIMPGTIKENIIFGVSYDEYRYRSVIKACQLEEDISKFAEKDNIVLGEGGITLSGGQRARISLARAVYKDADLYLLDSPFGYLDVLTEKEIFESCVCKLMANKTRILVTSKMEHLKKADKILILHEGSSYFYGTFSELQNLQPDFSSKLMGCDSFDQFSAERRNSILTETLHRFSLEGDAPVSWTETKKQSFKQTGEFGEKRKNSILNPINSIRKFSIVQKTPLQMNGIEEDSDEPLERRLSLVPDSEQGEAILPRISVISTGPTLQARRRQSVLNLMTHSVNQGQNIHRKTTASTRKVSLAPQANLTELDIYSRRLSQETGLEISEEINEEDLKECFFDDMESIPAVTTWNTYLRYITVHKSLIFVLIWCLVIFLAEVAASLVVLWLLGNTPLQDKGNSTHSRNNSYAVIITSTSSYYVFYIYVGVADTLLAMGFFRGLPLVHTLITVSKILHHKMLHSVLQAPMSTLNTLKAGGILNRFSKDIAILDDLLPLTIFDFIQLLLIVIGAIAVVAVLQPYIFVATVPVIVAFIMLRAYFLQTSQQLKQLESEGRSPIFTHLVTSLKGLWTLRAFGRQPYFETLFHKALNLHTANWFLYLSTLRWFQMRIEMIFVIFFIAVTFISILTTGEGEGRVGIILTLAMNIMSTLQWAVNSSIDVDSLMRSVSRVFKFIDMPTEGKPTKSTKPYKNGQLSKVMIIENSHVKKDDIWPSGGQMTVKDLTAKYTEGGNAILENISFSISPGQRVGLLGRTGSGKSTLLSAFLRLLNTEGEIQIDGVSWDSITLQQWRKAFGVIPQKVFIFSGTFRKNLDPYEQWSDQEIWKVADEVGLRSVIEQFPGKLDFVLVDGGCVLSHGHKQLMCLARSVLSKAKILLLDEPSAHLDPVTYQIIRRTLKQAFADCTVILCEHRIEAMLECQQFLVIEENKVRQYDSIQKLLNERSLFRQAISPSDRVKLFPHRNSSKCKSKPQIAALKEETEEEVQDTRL

[2] = Solubility of compound in PBS at 7.5 at 0.5 mg/ml incubated for 90 mins by LC-MS/MS analysis; assay type: physicochemical
Method in brief: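 Thermodynamic solubility: compound at 0.5 mg/mL in isotonic phosphate-buffered saline, pH 7.5, vortexed for 90 min. The solution was then filtered sequentially through 0.45, 1.2 and 5.0 μm filters. Concentration was measured by LC-MS/MS against a ≥6-point internal-standard calibration curve (weighted 1/x linear or quadratic) and back-calculated.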

Mus musculus [3] = species: Mus musculus; assay: Effect on tear secretion in C57BL/6J mouse assessed as increase in tear volume at 1 to 72 uM,TOP and measured upto 6 hrs by phenol red thread test; assay type: functional; settings: dose 1-72 µM
Method in brief: (§1)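 Normal female C57BL/6J mice received 2.5 μL eye drops in both eyes, held for 30 s. Vehicle was 5% polyoxyl 35 castor oil in sodium phosphate buffer. Tear volume was read by phenol red thread placed 15 s in the lateral canthus, wet length by caliper. Readings were taken at 0 h (baseline) and at 1, 3 and 6 h post-dose; n = 6.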

Mus musculus [4] = species: Mus musculus; assay: Effect on tear secretion in C57BL/6J mouse assessed as maximum tear volume at 1 to 72 uM,TOP and measured after 3 hr by phenol red thread test; assay type: functional; settings: dose 1-72 µM; method in brief: as §1
[5] = biological target: T1, Cystic fibrosis transmembrane conductance regulator; assay: Activation of human wild-type CFTR stably expressed in rat FRT cells assessed as increase in apical membrane chloride current incubated for 20 mins by patch-clamp assay; assay type: cell-based
Target sequence in this assay (P13569 whole entry): as above

Mus musculus [6] = species: Mus musculus; assay: Amelioration ocular surface damage in scopolamine-induced dry eye in C57BL/6J mouse model assessed as decrease in IL-17 mRNA expression level in cornea at 0.3 %,TOP 3 times day for 10 days by RT-PCR analysis; assay type: functional, organism-based; settings: time 10.0 day
Method in brief: (§2)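 Dry eye was induced with scopolamine hydrobromide 0.5 mg/0.1 mL given subcutaneously three times daily for 14 days. Eye drops were then applied to both eyes three times daily for 10 days, with scopolamine continued for the first 8 treatment days. The vehicle was 5% polyoxyl 35 castor oil in sodium phosphate buffer. Corneal and conjunctival IL-17 mRNA was measured by real-time PCR; mean ± S.E., n = 5.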

Mus musculus [7] = species: Mus musculus; assay: Amelioration ocular surface damage in scopolamine-induced dry eye in C57BL/6J mouse model assessed as decrease in TNF-alpha mRNA expression level in cornea at 0.3 %,TOP 3 times day for 10 days by RT-PCR analysis; assay type: functional, organism-based; settings: time 10.0 day
Method in brief: (§3)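 Dry eye was induced by subcutaneous scopolamine hydrobromide 0.5 mg/0.1 mL three times daily for 14 days. Eye drops (vehicle, 0.3% diquafosol or test agent) followed three times daily for 10 days, with scopolamine continued for the first 8 days. Cornea and conjunctiva mRNA for MMP-2 and TNF-α was quantified by real-time PCR; n = 5.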

Mus musculus [8] = species: Mus musculus; assay: Amelioration ocular surface damage in scopolamine-induced dry eye in C57BL/6J mouse model assessed as decrease in MMP-2 mRNA expression level in conjunctiva at 0.3 %,TOP 3 times day for 10 days by RT-PCR analysis; assay type: functional, organism-based; settings: time 10.0 day; method in brief: as §3
Mus musculus [9] = species: Mus musculus; assay: Amelioration ocular surface damage in scopolamine-induced dry eye in C57BL/6J mouse model assessed as recovery of tear volume at 0.3 %,TOP 3 times day for 10 days by phenol red thread test; assay type: functional, organism-based; settings: time 10.0 day
Method in brief: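 In scopolamine-induced dry eye mice (0.5 mg/0.1 mL s.c. three times daily, 14 days), drops were given three times daily for 10 days. Scopolamine continued for the first 8 days. Tear volume was read with phenol red thread placed 15 s in the lateral canthus, wet length by caliper. Readings were taken before induction, after induction and after 10 days of drops; n = 5.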

Mus musculus [10] = species: Mus musculus; assay: Amelioration ocular surface damage in scopolamine-induced dry eye in C57BL/6J mouse model assessed as decrease in IL-17 mRNA expression level in conjunctiva at 0.3 %,TOP 3 times day for 10 days by RT-PCR analysis; assay type: functional, organism-based; settings: time 10.0 day; method in brief: as §2
Mus musculus [11] = species: Mus musculus; assay: Amelioration ocular surface damage in scopolamine-induced dry eye in C57BL/6J mouse model assessed as decrease in MMP-2 mRNA expression level in cornea at 0.3 %,TOP 3 times day for 10 days by RT-PCR analysis; assay type: functional, organism-based; settings: time 10.0 day; method in brief: as §3
Mus musculus [12] = species: Mus musculus; assay: Amelioration ocular surface damage in scopolamine-induced dry eye in C57BL/6J mouse model assessed as decrease in TNF-alpha mRNA expression level in conjunctiva at 0.3 %,TOP 3 times day for 10 days by RT-PCR analysis; assay type: functional, organism-based; settings: time 10.0 day; method in brief: as §3
[13] = biological target: T1, Cystic fibrosis transmembrane conductance regulator; assay: Activation of human wild-type CFTR stably expressed in CHO-K1 cells assessed as increase in chloride current at holding potential 0 mV at 30 uM by whole-cell patch-clamp assay; settings: filed as activator
Target sequence in this assay (P13569 whole entry, looked up): as the sequence (P13569 whole entry) above

[14] = biological target: T1, Cystic fibrosis transmembrane conductance regulator; assay: Activation of human CFTR expressed in CHO-K1 cells assessed as increase in intracellular cAMP level at 10 uM incubated for 10 mins in presence of IBMX by Immunoassay; assay type: cell-based; settings: filed as activator
Target sequence in this assay (P13569 whole entry, looked up): as the sequence (P13569 whole entry) above

| Compound | EC50 [1] | further results |
| --- | --- | --- |
| COc1ccc(-c2ccnc3cc(C(=O)Nc4ccc(C(=O)N5CCN(C(=O)OC(C)(C)C)CC5)cc4)nn23)cc1OC | 17 nM |  |
| COc1ccc(-c2ccnc3cc(C(=O)NC4CCCCC4)nn23)cc1OC | 130 nM |  |
| COC(=O)c1ccc(NC(=O)c2cc3nccc(-c4ccc(OC)c(OC)c4)n3n2)c(Cl)c1 | 2700 nM |  |
| COc1ccc(-c2ccnc3cc(C(=O)N[C@H]4CC[C@@H](C(=O)OC)CC4)nn23)cc1OC |  | solubility thermodynamic at 1.5 h ([2]; PBS, pH 7.5): 7.55 µM (≈ 3.31 µg/mL) |
| COc1ccc(-c2ccnc3cc(C(=O)Nc4ccc(C(=O)O)cc4)nn23)cc1OC | 310 nM | solubility thermodynamic at 1.5 h ([2]; PBS, pH 7.5): 5.21 µM (≈ 2.18 µg/mL) |
| COc1ccc(-c2ccnc3cc(C(=O)N4CCN(C(=O)c5ccccc5)C(C)(C)C4)nn23)cc1OC | 200 nM | solubility thermodynamic at 1.5 h ([2]; PBS, pH 7.5): 1.82 µM (≈ 0.907 µg/mL) |
| COc1ccc(-c2ccnc3cc(C(=O)N[C@H]4CC[C@H](C(=O)OC)CC4)nn23)cc1OC |  | solubility thermodynamic at 1.5 h ([2]; PBS, pH 7.5): 1.39 µM (≈ 0.611 µg/mL) |
| COC(=O)c1ccc(CNC(=O)c2cc3nccc(-c4ccc(OC)c(OC)c4)n3n2)cc1 | 470 nM |  |
| O=c1ccn(C2O[C@H](COP(=O)(O)OP(=O)(O)OP(=O)(O)OP(=O)(O)OC[C@H]3O[C@@H](n4ccc(=O)[nH]c4=O)[C@H](O)[C@@H]3O)[C@@H](O)[C@H]2O)c(=O)[nH]1 (some centres undefined) |  | Activity (Mus musculus [6]): Active; Activity (Mus musculus [7]): Active; Activity (Mus musculus [8]): Active; Activity (Mus musculus [9]): Active; Activity (Mus musculus [10]): Active; Activity (Mus musculus [11]): Active; Activity (Mus musculus [12]): Active |
| COc1ccc(-c2ccnc3cc(C(=O)N4CC[C@@H](NC(=O)OC(C)(C)C)C4)nn23)cc1OC | 370 nM |  |
| COc1ccc(-c2ccnc3cc(C(=O)N4CCN(C(=O)c5ccccc5)CC4)nn23)cc1OC | 110 nM | solubility thermodynamic at 1.5 h ([2]; PBS, pH 7.5): 10.1 µM (≈ 4.74 µg/mL) |
| COc1ccc(-c2ccnc3cc(C(=O)Nc4ccc(C(=O)N5CCN(C)CC5)cc4)nn23)cc1OC.Cl | 290 nM | solubility thermodynamic at 1.5 h ([2]; PBS, pH 7.5): 237 µM |
| COC(=O)C12CC(NC(=O)c3cc4nccc(-c5ccc(OC)c(OC)c5)n4n3)(C1)C2 | 310 nM | solubility thermodynamic at 1.5 h ([2]; PBS, pH 7.5): 1.42 µM (≈ 0.599 µg/mL) |
| COc1ccc(-c2ccnc3cc(C(=O)Nc4ccc(C(=O)O)cc4F)nn23)cc1OC | 42 nM | solubility thermodynamic at 1.5 h ([2]; PBS, pH 7.5): 0.341 µM (≈ 0.149 µg/mL) |
| COc1ccc(-c2ccnc3cc(C(=O)N4CCN(c5ccccc5)CC4)nn23)cc1OC | 840 nM |  |
| COc1ccc(-c2ccnc3cc(C(=O)N4CCN(C(=O)OC(C)(C)C)CC4)nn23)cc1OC | 270 nM |  |
| COc1ccc(-c2ccnc3cc(C(=O)N4CCN(C)CC4)nn23)cc1OC | 8100 nM |  |
| C=C[C@@]1(C)CC(=O)[C@]2(O)[C@@]3(C)[C@@H](O)CCC(C)(C)[C@@H]3[C@H](O)[C@H](OC(C)=O)[C@@]2(C)O1 |  | Activity [13]: Active; Activity [14]: Active |
| COc1ccc(-c2ccnc3cc(C(=O)N4CCN(C(=O)c5ccccc5)[C@H](C)C4)nn23)cc1OC |  | solubility thermodynamic at 1.5 h ([2]; PBS, pH 7.5): 159 µM (≈ 77 µg/mL) |
| COc1ccc(-c2ccnc3cc(C(=O)N4CCNCC4)nn23)cc1OC | 17000 nM |  |
| COc1ccc(-c2ccnc3cc(C(=O)N4CCN(Cc5ccccc5)CC4)nn23)cc1OC | 730 nM |  |

Now from value to molecule, other results behind:

| EC50 [1] | Compound | further results |
| --- | --- | --- |
| 14 nM | COC(=O)c1ccc(NC(=O)c2cc3nccc(-c4ccc(OC)c(OC)c4)n3n2)cc1 |  |
| 18 nM | CCOc1ccc(NC(=O)c2cc3nccc(-c4ccc(OC)c(OC)c4)n3n2)cc1 | Activity (Mus musculus [3]): Dose-Dependent Effect; Activity (Mus musculus [4]): Active; EC50 [5]: 342 nM |
| 1700 nM | COc1ccc(-c2ccnc3cc(C(=O)N4CCN(C(=O)C5CC5)CC4)nn23)cc1OC |  |
| 710 nM | COc1ccc(-c2ccnc3cc(C(=O)NCc4ccc(N5CCOCC5)cc4)nn23)cc1OC |  |
| 1400 nM | COc1ccc(-c2ccnc3cc(C(=O)N4CCN(C5CC5)CC4)nn23)cc1OC |  |
| 700 nM | COc1ccc(-c2ccnc3cc(C(=O)N4CC(NC(=O)OC(C)(C)C)C4)nn23)cc1OC |  |
| 16000 nM | COc1ccc(-c2ccnc3cc(C(=O)Nc4ccc(C(=O)NCCN)cc4)nn23)cc1OC |  |
| 6 nM | COc1ccc(-c2ccnc3cc(C(=O)Nc4ccc(OCCN5CCOCC5)cc4)nn23)cc1OC |  |
| 65 nM | COc1ccc(-c2ccnc3cc(C(=O)Nc4ccccc4)nn23)cc1OC | solubility thermodynamic at 1.5 h ([2]; buffer, pH 7.5, 1.5 h): 0.059 µM (≈ 0.0221 µg/mL) |
| 6000 nM | COc1ccc(-c2ccnc3cc(C(=O)N4CCN(C(C)C)CC4)nn23)cc1OC |  |
| 7 nM | COc1ccc(-c2ccnc3cc(C(=O)Nc4ccc(N5CCOCC5)cc4)nn23)cc1OC |  |
